# NTR1 agonist: agonists of human NTR1, primary screen, imaging, U2OS cells, beta-arrestin-GFP, high content; NTR1-U2OS beta-arrestin-GFP spot imaging, agonist mode; AID 493036, 2011; actives 0.17% (n = 330,000); activation, % at 20 µM;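 active means activation at or above 40% of the spot to cytoplasm intensity ratio, with at least 20 cells analyzed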;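 further: 0% = DMSO without peptide and 100% = 100 nM NTR1 peptide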
# AI-2 QS modul: Vibrio harveyi AI-2 quorum sensing modulators, primary screen, JMH597 strain, luminescence/OD600 ratio | Vibrio harveyi JMH597 AI-2 luminescence/OD600 ratio, 9 h; active compounds read low; strain lacks LuxN and CqsS sensors; 0 = neutral-control median | activity change, % at 7.5 µM | actives 0.4% (n = 300,000); in the data active means activity change below about -75%, passing the limit was not always enough;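 further: luminescence divided by OD600 gain over 9 h not by final OD600 alone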
# MC4R antag cAMP: MC4R antagonists of cAMP signaling, primary screen, cell-based, TR-FRET, antagonist arm of biased-ligand search; Melanocortin receptor 4 (Homo sapiens), P32245; MC4R-expressing cells, MTII-stimulated cAMP, LANCE TR-FRET; inhibition, % at 6.5 µM; actives 0.48% (n = 360,000);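 active means inhibition above its plate's cutoff, the mean of tested wells on that plate plus 3 SD, cut at about 29% in these data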;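 further: 0% = Melanotan II alone and 100% = Melanotan II plus saturating MCL0020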
#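 Material: U2OS-MC4R stable cell line | Reagent: Melanotan II challenge after compound preincubation | Doses: One concentration, 6.5 µM nominal | Incubation: 30-min compound preincubation, 1-h Melanotan II challenge, 1-h detection, room temperature | Signal: TR-FRET cAMP assay | Replicates: One well per compound, no replicates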
# MC4R barr agon: MC4R agonists recruiting beta-arrestin, primary screen, cell-based, luminescence, agonist arm of biased-ligand search; Melanocortin receptor 4 (Homo sapiens), P32245; U2OS MC4R beta-arrestin complementation; percent of melanotan II response, DMSO zero; activation, % at 8.9 µM; actives 0.98% (n = 360,000); AID 540308, 2011;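 active means activation above a per-plate cutoff, the mean activation of sample wells on that plate plus 3 SD, cut at about 8% in these data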
# MC4R barr ag: MC4R beta-arrestin agonists, retest, confirmation, cell-based, luminescence, U2OS | shares compounds with MC4R barr agon | U2OS MC4R beta-arrestin recruitment; scaled DMSO 0%, Melanotan II 100% | activation, % at 8.9 µM | actives 31% (n = 2,400) | AID 602192, 2012;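 active means mean activation across replicates above the hit cutoff set in the earlier primary screen, cut at about 8% in these data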
# MOR DOR agonist: agonists of MOR-DOR heterodimerization, counter-screen for MC4R biased agonist project, cell-based, luminescence; U2OS PathHunter beta-arrestin, beta-gal luminescence; percent of deltorphin B response, DMSO zero; shares compounds with MC4R barr agon; actives 5.8% (n = 2,400); activation, % at 9.2 µM;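 active means mean activation across replicates exceeds the hit threshold derived in the earlier primary screen, cut at about 18% in these data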;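 further: 100% = deltorphin B at 0.9 µM final and 0% = DMSO alone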
# Target sequence (P35372 whole entry, looked up): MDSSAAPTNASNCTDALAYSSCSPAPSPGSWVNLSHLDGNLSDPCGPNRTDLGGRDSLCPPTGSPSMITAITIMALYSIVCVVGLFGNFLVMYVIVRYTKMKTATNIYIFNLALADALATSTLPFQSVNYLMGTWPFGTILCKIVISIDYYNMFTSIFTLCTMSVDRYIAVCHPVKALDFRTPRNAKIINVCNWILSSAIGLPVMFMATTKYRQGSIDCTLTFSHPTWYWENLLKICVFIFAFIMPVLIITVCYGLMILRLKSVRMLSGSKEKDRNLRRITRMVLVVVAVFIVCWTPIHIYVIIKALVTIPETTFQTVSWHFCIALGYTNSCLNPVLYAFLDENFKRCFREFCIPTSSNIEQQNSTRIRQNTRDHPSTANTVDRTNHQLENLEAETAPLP
# Target sequence (P41143 whole entry, looked up): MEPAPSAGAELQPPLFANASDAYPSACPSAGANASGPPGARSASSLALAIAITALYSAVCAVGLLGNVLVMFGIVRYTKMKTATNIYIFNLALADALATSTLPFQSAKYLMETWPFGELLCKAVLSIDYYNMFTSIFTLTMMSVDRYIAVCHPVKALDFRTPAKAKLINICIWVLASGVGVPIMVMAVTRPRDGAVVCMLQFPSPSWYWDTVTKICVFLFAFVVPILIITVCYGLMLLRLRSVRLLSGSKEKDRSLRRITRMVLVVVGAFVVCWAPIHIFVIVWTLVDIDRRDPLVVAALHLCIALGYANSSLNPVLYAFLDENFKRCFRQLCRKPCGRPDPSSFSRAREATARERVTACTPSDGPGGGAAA
# Active calls of the source: *; · = no result shown. Sampled rows, rich in hits. Any-hit rate of the full collection: about 1.8%.
SMILES,NTR1 agonist,AI-2 QS modul,MC4R antag cAMP,MC4R barr agon,MC4R barr ag,MOR DOR agonist
Cc1cc(OCc2cc(C(=O)NC3CCC3)no2)cc(C)c1Cl,2.5,10.2,2.8,10.8*,0.5,3.8
COc1ccc(C(=O)NC(=S)Nc2ccc3c4c(cccc24)CC3)cc1OC,7.8,26.0,-4.5,12.9*,7.5,2.4
CCC1CN(C(=O)Nc2ccc(C)cc2)c2cc(C)ccc2O1 (stereo not given),4.7,17.5,23.1,10.6*,-2.2,4.3
Cc1ccc2nc(-c3ccc(NS(=O)(=O)c4c(C)n(C)c(=O)n(C)c4=O)cc3)sc2c1,0.9,-5.1,10.6,-0.8,·,·
COc1ccc(CNC(=S)Nc2ccc(Br)cc2)cc1,1.2,-46.1,13.3,-0.3,·,·
CC(c1ccccc1)c1nnc(NC(=O)Nc2ccccc2F)s1 (stereo not given),3.0,33.3,7.7,10.3*,3.2,6.4
O=C(OCC(=O)N1CCOCC1)c1cccc(S(=O)(=O)Nc2ccc(F)cc2)c1,2.0,·,0.7,-1.0,·,·
O=C(c1ccccc1)c1ccc[nH]1,·,·,-4.5,2.0,·,·
COc1ccc(NC(=O)CSc2ccc(-c3cccs3)nn2)c(OC)c1,1.2,13.8,-2.1,14.4*,-0.1,2.2
COc1ccc(-c2ccc(SCC(=O)Nc3nccs3)nn2)cc1OC,1.0,10.4,3.3,10.6*,3.2,2.3
CC(=O)Nc1cc(-c2ccc(C(=O)N3CCOCC3)cc2)cn2c(-c3ccccc3)cnc12,·,·,7.2,25.5*,18.8*,1.1
Cc1cccc(-n2nnnc2SCC(=O)c2cc(C)n(Cc3ccco3)c2C)c1,12.5,4.1,5.9,27.1*,16.1*,3.8
COC(=O)c1ccccc1NC(=O)c1cccc(NC(=O)CSCc2ccccc2)c1C,1.6,2.3,-2.9,17.8*,4.8,3.9
Cc1cc(OCC(=O)OCC(=O)NC2CCCCC2C)ccc1Cl (stereo not given),1.7,·,2.4,-1.8,·,·
CCCc1nnc(NS(=O)(=O)c2ccc(C)cc2)o1,·,·,0.5,-1.2,·,·
CCOc1ccc(-n2nnnc2SCC(=O)c2ccccc2)cc1,3.4,16.5,10.3,16.0*,-2.8,1.6
Cc1ccc2nc(-c3ccc(NC(=O)CN4CCN(c5ccccn5)CC4)cc3)sc2c1,2.5,29.9,19.3,10.0*,1.3,3.4
Cc1cc(SCCC(=O)O)nc2ccccc12,0.5,15.2,5.8,1.5,·,·
OCCNCC(O)Cn1c2ccccc2c2ccccc21 (stereo not given),0.9,19.5,-1.3,-2.6,·,·
Cc1nc2ccccc2c2oc(C(=O)Nc3ccc(C(C)C)cc3)cc12,9.7,-7.0,3.0,26.7*,9.2*,4.2
CCOc1ccc(NC(=O)CN(C)C(=O)CSCc2ccc(C)cc2)cc1OCC,-0.5,20.9,2.1,0.1,·,·
CCCCOc1ccc(C(=O)Nc2ccc(SC(F)F)cc2)cc1OC,0.0,14.9,7.7,9.9*,15.8*,7.3
CC(C)N(C(=O)[C@H]1C[C@H](CC(=O)NCc2ccco2)C(=O)N2CCc3c([nH]c4ccc(Cl)cc34)[C@]12C)C(C)C,3.4,·,2.3,3.4,·,·
O=C(NC(=S)NCCC1=CCCCC1)c1ccco1,2.8,20.2,9.8,10.1*,-0.9,6.6
Cc1nc(NC(=O)c2ccccc2)sc1-c1csc(Nc2ccc(Cl)cc2)n1,-1.5,16.1,·,·,·,·
SMILES,NTR1 agonist,AI-2 QS modul,MC4R antag cAMP,MC4R barr agon,MC4R barr ag,MOR DOR agonist
COc1ccc(-c2cc3ccc(OCC(C)=O)cc3oc2=O)cc1,-0.8,-0.5,11.5,-0.8,·,·
O=C1N/C(=N\N=C\c2cccs2)SC1Cc1ccc(Cl)c(Cl)c1 (stereo not given),3.0,48.1,3.6,10.1*,-2.5,4.0
Cc1cc(C(=O)N/N=C/c2cc(Br)ccc2OC(=O)c2ccccc2)n[nH]1,6.3,·,-1.3,16.6*,3.0,7.4
COc1ccc(-c2cnc3c(NC(C)=O)cc(-c4ccc(C(=O)N5CCOCC5)cc4)cn23)cc1OC,·,·,3.0,11.2*,9.4*,2.9
N#Cc1c(N)nc(SCC(=O)C23CC4CC(CC(C4)C2)C3)c(C#N)c1-c1ccc(Cl)cc1,1.3,11.9,15.7,4.4,·,·
Cc1ccc(C(=O)n2nc(-c3ccco3)nc2N)cc1,0.3,40.6,-1.6,-1.9,·,·
O=C(Nc1ccc(-c2nc3cc(Cl)ccc3c(=O)o2)cc1)c1ccco1,5.4,40.4,5.3,-3.1,·,·
Cc1ccc(C2=NN(S(=O)(=O)c3ccccc3)C(c3ccccc3O)C2)cc1 (stereo not given),·,3.6,11.1,12.2*,9.7*,10.7
Cc1cc(NC(=O)c2cncc(Br)c2)ccc1NC(=O)c1cc2ccccc2o1,7.3,5.9,5.9,10.1*,17.1*,9.5
Cc1ccc(S(=O)(=O)CCC(=O)OCC(=O)NCCc2ccccc2)cc1,2.0,0.6,-1.1,-3.3,·,·
CC(=O)Nc1ccc(NC(=O)C2CCCN(c3ncccn3)C2)cc1 (stereo not given),8.7,18.3,-2.2,-0.5,·,·
COCCCNC(=O)c1c(NC(=O)C2COc3ccccc3O2)sc2c1CCCC2 (stereo not given),1.3,4.5,4.8,11.3*,0.8,3.3
Cc1ccc(-c2cc(NC(=O)c3ccccc3)on2)cc1,1.1,-7.2,0.9,5.7,·,·
CCCCCCCCCCn1c2c(c(=N)c3c1CCC3)CCC2,42.1*,29.9,-10.3,17.4*,10.9*,19.3*
COc1ccc(/C=N/Nc2cc(C)nc3ccc(OC)cc23)c(OC)c1,17.0,14.8,-11.8,32.0*,57.2*,43.1*
CCn1cc([N+](=O)[O-])c(C(=O)N2N=C(c3ccc4ccccc4c3)CC2c2ccccc2O)n1 (stereo not given),9.9,20.3,10.0,7.0,·,·
Cc1ccc(C(OCC(O)CNCc2ccc(F)cc2)c2ccccc2)cc1 (stereo not given),32.9,14.9,6.6,14.1*,23.5*,13.8
O=C1c2cccc([N+](=O)[O-])c2C(=O)N1C1CCCCC1,0.5,11.6,17.0,-1.9,·,·
COc1ccc(/C(C)=N/OCC(=O)N=Nc2c(O)[nH]c3ccccc23)cc1,8.5,3.0,7.8,13.6*,10.9*,3.1

# Assay outcomes deposited in PubChem by several laboratories.
